ChEMBL document CHEMBL4004800, “Thiol-Based Probe for Electrophilic Natural Products Reveals That Most of the Ammosamides Are Artifacts” (J Nat Prod, 2017)
One block for each molecule: values may come before it. Calls of active or inactive are those of the source. No cut-off for these calls is given here.

Key:
[1] = test system: HCT-116; assay: Cytotoxicity against human HCT116 cells assessed as growth inhibition by MTS assay; type: functional, cell-based
How it was run: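 HCT-116 colorectal cells, cultured as in earlier work, were tested by colorimetric MTS assay. Compounds were supplied in DMSO from a 10 mg mL⁻¹ stock. IC50 came from a four-parameter sigmoidal fit, and values are averages of three measurements. Controls were DMSO (negative) and etoposide (positive, 4 mg mL⁻¹ stock in DMSO).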

[2] = Stability of the compound in culture medium
[3] = Drug metabolism assessed as half life for ammosamide B formation; type: physicochemical
[4] = test system: Escherichia coli; assay: Antibacterial activity against Escherichia coli MG1655 at 10 ug after 48 hrs by disk diffusion method; type: functional; details: K-12 substr. MG1655
How it was run: (§1)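 Kirby–Bauer disk diffusion on LB agar swabbed with inocula from 24 h LB (pH 7.0) precultures grown at rt, 200 rpm. Each 6 mm paper disc carried 10 μg compound, applied as […] in MeOH and dried before placement. Controls were MeOH (10 μL) as negative and ciprofloxacin 5 μg as positive. Plates were incubated 48 h.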

[5] = test system: Bacillus oceanisediminis; assay: Antibacterial activity against Bacillus oceanisediminis CNY-977 at 10 ug after 48 hrs by disk diffusion method; type: functional; how it was run: as §1
[6] = Drug metabolism assessed as compound formation from ammosamide C; type: physicochemical
How it was run: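 Ammosamide C TFA salt kept at rt in seawater-based A1 medium pH 10.0 (1.0 mg/500 μL; pH 6.8 control), PBS pH 10 (2.0 mg/1.0 mL), saturated NaHCO₃ pH 8.1 (2.0 mg/1.0 mL), or PBS pH 10 with 7 equiv L-cysteine. Products followed over days by analytical C18 ELSD-UV/vis-HPLC (1–60% CH₃CN, 0.1% formic acid), plus LC-HRMS for the buffer reactions.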

[7] = test system: HCC44; assay: Cytotoxicity against human HCC44 cells; type: functional, cell-based
[8] = test system: HCT-116; assay: Cytotoxicity against human HCT116 cells assessed as growth inhibition at 78.125 ug/ml by MTS assay relative to control; type: functional; details: read-out: GI
[9] = Homo sapiens, HCT-116, read-out: IC50

SMILES: CN1/C(=N/c2ccc(Cl)cc2)c2cc(C(N)=O)nc3c(N)c(Cl)c(N)c1c23
IC50 [1, 9]: 39 µM

t1/2 [3]: 10 days
SMILES: C[N+]1=Cc2cc(C(N)=O)nc3c(N)c(Cl)c(N)c1c23
Stability [2]: Stable
IC50 [1, 9]: 5.5 µM
Activity [4]: Active
Activity [5]: Active

SMILES: CN1C(=O)c2cc(C(N)=O)nc3c(N)c(Cl)c(N)c1c23 [AMMOSAMIDE B]
IC50 [1, 9]: 29 µM
Drug metabolism [6]: Metabolite_Detected
Activity [4]: Active

SMILES: CCCCCC/N=C1\c2cc(C(N)=O)nc3c(N)c(Cl)c(N)c(c23)N1C
IC50 [7]: 500 nM

SMILES: CC(=O)NCCSC1=[N+](C)c2c(N)c(Cl)c(N)c3nc(C(N)=O)cc1c23
IC50 ([1]; hct-116): Not Active
inhibition of growth at 78.125 µg/mL [8]: 26%

SMILES: CCCNC1=[N+](C)c2c(N)c(Cl)c(N)c3nc(C(N)=O)cc1c23
IC50 [1, 9]: 6.8 µM

SMILES: COc1cc([C@@H]2c3cc4c(cc3[C@@H](O[C@@H]3O[C@@H]5CO[C@@H](C)O[C@H]5[C@H](O)[C@H]3O)[C@H]3COC(=O)[C@H]23)OCO4)cc(OC)c1O [ETOPOSIDE]
IC50 [1, 9]: 0.49 to 4.9 µM

SMILES: CN1C(=S)c2cc(C(N)=O)nc3c(N)c(Cl)c(N)c1c23
IC50 ([1]; hct-116): Not Active
inhibition of growth at 78.125 µg/mL [8]: 19%
Activity [4]: Active

SMILES: CC(C)/N=C1\c2cc(C(N)=O)nc3c(N)c(Cl)c(N)c(c23)N1C
IC50 [7]: 1100 nM

SMILES: CNC(=O)c1cc(C(N)=O)nc2c1C(=O)C(=O)C(Cl)=C2N
IC50 ([1]; hct-116): Not Active
inhibition of growth at 78.125 µg/mL [8]: 97%
